# Bioassay records: PubChem, several laboratories
# NR2E3 ag-1: activates human NR2E3 receptor; actives 0.35% (n = 360,000); inhibition of corepressor binding, % at 3.98 µM; CHO-S Gal4-NCOR/VP16-NR2E3 two-hybrid, luciferase; AID 602229; Q9Y5X4;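 active = inhibition above the mean of all tested compounds plus 3 SD, cut at about 70% in these data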;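 note: 0% = DMSO with NR2E3 transfected cells and 100% = cells lacking NR2E3 construct; higher means lower luciferase signal from less NR2E3 corepressor binding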
# GalR3 antag: blocks the human galanin receptor 3; HEK293 GalR3-CNG cAMP membrane potential fluorescence; galR3 body fused to GalR1 C-terminus; inhibition, % at 3 µM; actives 0.44% (n = 360,000); AID 651719;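 active = inhibition above the screen-wide average plus 3 SD, cut at about 13% in these data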;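 note: forskolin and galanin both at EC90 stimulate the cells; cAMP rise reported by CNG channel membrane potential dye signal; 0% = forskolin plus galanin with DMSO and 100% = forskolin alone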
# Target sequence (O60755 1-299 limits assumed): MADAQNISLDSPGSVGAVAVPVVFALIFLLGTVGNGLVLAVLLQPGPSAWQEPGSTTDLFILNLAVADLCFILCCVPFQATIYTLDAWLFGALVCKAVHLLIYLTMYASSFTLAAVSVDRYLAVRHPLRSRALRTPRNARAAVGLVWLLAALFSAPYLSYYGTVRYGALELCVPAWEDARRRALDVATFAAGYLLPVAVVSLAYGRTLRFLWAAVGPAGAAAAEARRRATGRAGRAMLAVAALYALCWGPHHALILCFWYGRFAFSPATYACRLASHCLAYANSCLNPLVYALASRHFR
# NR2E3 ag-2: NR2E3 (human) agonism; GST-NR2E3/biotin-RetCOR TR-FRET, 1536-well; actives 0.12% (n = 320,000); inhibition of corepressor binding, % at 4.78 µM; Q9Y5X4;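 active = percent inhibition above the cutoff of mean plus 3 SD of all tested compounds, set per screening campaign, cut at about 20% in these data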;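 note: 0% = DMSO wells and 100% = biotin wells as full block of FRET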
#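 System: GST-tagged NR2E3 plus biotinylated RetCOR corepressor; Amount: 1.35 nM GST-tagged NR2E3 final; Dosing: single nominal compound dose of 4.8 µM; Schedule: 5 h incubation at 4 °C; Technique: TR-FRET with europium anti-GST and streptavidin-D2, 340 nm excitation; Controls: biotin wells as high control, 0.6% DMSO wells as low control.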
# COUP-TFII inh: NR2F2 (human) inhibition, primary screen; HEK293T NGFI-A luciferase reporter, luminescence; P24468; inhibition, % at 8.6 µM; actives 0.7% (n = 370,000);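 active = inhibition above a per-plate cutoff, mean inhibition of test wells between control levels plus 3 SD, cut at about 38% in these data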;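 note: cells cotransfected with COUP-TFII expression vector driving the NGFI-A reporter; 0% = median of COUP-TF2 test wells and 100% = reporter-only cells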
# Target sequence (P24468 whole entry, looked up): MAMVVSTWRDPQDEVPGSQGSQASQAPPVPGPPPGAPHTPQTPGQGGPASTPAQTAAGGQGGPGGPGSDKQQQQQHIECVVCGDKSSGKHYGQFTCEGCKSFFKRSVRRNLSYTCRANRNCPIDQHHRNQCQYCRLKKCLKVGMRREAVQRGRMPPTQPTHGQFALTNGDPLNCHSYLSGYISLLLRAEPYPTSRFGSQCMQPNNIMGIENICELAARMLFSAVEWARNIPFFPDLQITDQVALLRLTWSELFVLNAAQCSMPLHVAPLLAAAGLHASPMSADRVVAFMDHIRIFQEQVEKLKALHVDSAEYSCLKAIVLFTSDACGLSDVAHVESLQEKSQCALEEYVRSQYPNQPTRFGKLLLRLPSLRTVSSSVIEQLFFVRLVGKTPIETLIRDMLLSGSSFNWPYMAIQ
# CHT inh: human CHT choline transport inhibition | CHT-expressing cells, membrane potential dye, choline response; stronger effect = lower value | B-score at 10 µM | actives 0.86% (n = 310,000);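 active = B-score over 3 SD under the library average, and starting fluorescence ratio not unusually high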;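 note: choline stimulus applied at its EC90 after an EC20 pre-addition; B-score computed on integrated fluorescence ratio after choline addition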
# CHT allo act: allosteric activators of human choline transporter CHT; CHT-expressing cells, membrane potential dye, choline EC20; stronger effect = higher value; LV-AA mutant CHT in HEK293 cells; B-score at 10 µM; AID 488977; Q9GZV3; actives 0.49% (n = 310,000);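 active = initial fluorescence not abnormally high and integrated response B-score, plate-corrected, over 3 SD above library mean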
# NR2E3 ag conf: confirmation of human NR2E3 agonists; shares compounds with NR2E3 ag-1; CHO-S mammalian two-hybrid NR2E3-NCOR, luciferase luminescence; inhibition, % at 3.98 µM; actives 51% (n = 2,300); AID 624378;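 active = average inhibition above a cutoff equal to the mean inhibition of all tested compounds plus one SD, cut at about 70% in these data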;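 note: 0% = DMSO in NR2E3 cells and 100% = DMSO in cells lacking NR2E3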
# GAL4-VP16 luc: counter-screen for NR2E3 agonists: GAL4-VP16 reporter inhibitors. shares compounds with NR2E3 ag-1. CHO-S GAL4-VP16 luciferase reporter, luminescence. inhibition, % at 3.98 µM. actives 29% (n = 2,300). AID 624379;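 active = mean inhibition above a cutoff equal to the average over all tested compounds plus one standard deviation, cut at about 70% in these data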;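 note: luciferase from a UAS reporter driven by GAL4-VP16 transactivation; 0% = DMSO with VP16-transfected cells and 100% = DMSO with cells lacking VP16; higher means less reporter light so more repression of VP16 activity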
# An asterisk follows results filed as active; i = inactive; nt = no result shown. Rows were chosen to be rich in hits. Some 2.3% of all compounds tested hit in one or more screens of this group.
SMILES,NR2E3 ag-1,GalR3 antag,NR2E3 ag-2,COUP-TFII inh,CHT inh,CHT allo act,NR2E3 ag conf,GAL4-VP16 luc
O=C(NCCc1ccc(F)cc1)c1ccc2c(c1)ncn2C1CCCCC1,nt,nt,nt,-7,nt,nt,nt,nt
Cc1ccc2c(CN(C)Cc3ccc(OC(F)F)cc3)cc(=O)oc2c1C,56,-10,0,18,i,i,43,54
Cc1ccc(CSC(Nc2ccc(F)cc2)=C(C#N)C#N)cc1,99*,11,0,32,i,i,99*,90*
COc1ccc(C(=O)Nc2ccc(NC(=O)c3ccccc3)cc2)cc1S(=O)(=O)N1CCOCC1,-29,-5,-1,-9,i,i,nt,nt
NC(COCc1ccccc1)c1csc(Nc2ncccn2)n1 (stereo not given),-48,-8,nt,4,nt,nt,nt,nt
CCCCCN1CCCCC(NC(=O)C(C)(C)C)C1=O (stereo not given),nt,nt,nt,-6,nt,nt,nt,nt
COc1cc2c(cc1OC)-c1cc(Nc3ccc(C(=O)O)cc3)nc(=O)n1CC2,-16,-8,-1,-15,i,i,nt,nt
CCc1cc(/C(Cc2ccc3ccccc3n2)=N\O)c(O)cc1O,-78,-4,-1,-10,i,i,nt,nt
COc1ccc(CCNC(=O)c2ccc3c(c2)OCCO3)cc1,-70,-6,3,-20,i,i,nt,nt
N#Cc1c(-c2cccs2)nc(SCc2ccc(Cl)cc2)[nH]c1=O,78*,-2,nt,18,nt,nt,97*,69
O=C(Cn1c(=O)c2cccn2c2cccnc21)NCCCN1CCN(c2ccccc2)CC1,nt,nt,nt,-17,nt,nt,nt,nt
COc1ccccc1NS(=O)(=O)c1ccc2oc(SCc3ccc(F)cc3)nc2c1,6,-11,-3,-18,i,i,nt,nt
CN(C(=O)[C@@H](C1CC1)[C@@H](O)c1ccc(Cl)cc1)c1ccccc1,nt,nt,nt,-10,nt,nt,nt,nt
C/C(=N/NC(=O)Cc1cccs1)c1cccc([N+](=O)[O-])c1,nt,nt,nt,-20,nt,nt,nt,nt
Cc1ccc([C@@H]2CC=C(C(=O)O)[C@H](c3ccc(C(C)(C)C)cc3)N2S(=O)(=O)c2ccc(C)cc2)cc1,98*,-8,nt,-7,nt,nt,88*,41
CCNC(=O)Nc1cc(S(=O)(=O)Nc2ccc(OC)cc2)ccc1N1CCOCC1,85*,nt,0,nt,nt,nt,84*,76*
CCCCN1C(=O)N2Cc3ccccc3C2CS1(=O)=O (stereo not given),nt,nt,nt,-51,nt,nt,nt,nt
CSC(=S)NN=C(C)c1cccc(C)n1,66,-3,nt,7,nt,nt,38,32
Cc1cc(=O)[nH]c(SCC(=O)c2ccc(C(C)C)cc2)n1,-35,1,0,-14,i,i,nt,nt
O=C(COCc1ccccc1)N1CC[C@H]2[C@H](CCCN2Cc2cc(F)cc(F)c2)C1,nt,nt,nt,-3,nt,nt,nt,nt
NC(=O)c1ccc(NC(=O)CSc2nnc(-c3ccccc3)n2-c2ccccc2)cc1,nt,nt,nt,-5,nt,nt,nt,nt
CCOC(=O)[C@]12CCCCC/C=C\1N(Cc1ccc(OC)cc1)C(=O)[C@H]2CC(=O)NCCC(C)C,nt,nt,nt,1,nt,nt,nt,nt
O=[N+]([O-])c1cc(C(F)(F)F)cc([N+](=O)[O-])c1NCCNC(=S)Nc1ccc(Cl)c(Cl)c1,65,-4,2,7,i,i,98*,25
COc1ccc(C(=O)Nc2ccc(Cn3ccnc3)cc2)cc1OC,-40,-8,2,-5,i,i,nt,nt
O=C(O)c1cnn(-c2nc(-c3cccc(F)c3)cs2)c1C(F)(F)F,-15,-4,4,-10,i,i,nt,nt
SMILES,NR2E3 ag-1,GalR3 antag,NR2E3 ag-2,COUP-TFII inh,CHT inh,CHT allo act,NR2E3 ag conf,GAL4-VP16 luc
O=C(NC1CCC1)c1ccc(C#Cc2cccc(F)c2)cn1,nt,nt,nt,-37,nt,nt,nt,nt
Cn1nc(CC(=O)N2CCN(c3ccccc3)CC2)c2ccccc2c1=O,-16,0,3,8,i,i,nt,nt
COC(=O)c1cccc(Cn2ccc3ccc(-c4ccc5ccn(C(=O)C6CC6)c5c4)cc32)c1,nt,nt,nt,3,nt,nt,nt,nt
COC(=O)c1cc(CSc2nnc(NC3CCCCC3)s2)oc1C,58,-7,1,20,i,i,60,58
NC(=S)N=Nc1c(O)[nH]c2ccccc12,10,4,-8,2,i,i,nt,nt
COC(CNC(=O)[C@H](Cc1ccccc1)NC(C)(C)C(=O)NC1CCCCC1)OC,nt,nt,nt,17,nt,nt,nt,nt
CCOC(=O)CNC(=O)c1sc(NC(=O)c2ccccc2)nc1C,49,-2,-1,-8,i,i,3,-21
CCCn1cc(C(=O)OCC)c(=O)c2cc(F)c(F)cc21,-24,-6,2,22,i,i,nt,nt
CCOC(=O)c1c(C)c(C(=O)NC2CCCCCC2)c(C)n1C,6,-5,nt,11,nt,nt,nt,nt
CN1[C@@H](Cc2ccccc2)COc2cccc(F)c2S1(=O)=O,nt,nt,nt,3,nt,nt,nt,nt
CC(=O)N1c2ccc(S(=O)(=O)N3CCC(C(=O)Nc4cccc(Cl)c4)CC3)cc2CC1C (stereo not given),78*,-3,2,21,i,i,74*,52
CS(=O)(=O)N1CCN(C/C=C/c2ccccc2)CC1,-9,-2,-2,1,i,i,nt,nt
CC(=O)N1CC(C)Sc2ccc(S(=O)(=O)NCCc3ccc(C)cc3)cc21 (stereo not given),80*,7,3,29,i,i,74*,68
Cc1ccc(N2CCN(S(=O)(=O)c3c(C)nc4scc(C)n4c3=O)CC2)c(C)c1,49,-2,0,-10,i,i,4,4
COc1ccc(CNC(=O)c2ccc3ccccc3n2)cc1OC,85*,-12,-1,28,i,i,60,44
O=C(N/N=C/c1sc(N2CCOCC2)nc1-c1ccccc1)c1ccc(O)cc1,-18,-4,-3,-30,i,i,nt,nt
CCOc1ccc(Oc2c(Cl)c(Br)nn(Cc3cccc4ccccc34)c2=O)cc1,nt,nt,nt,3,nt,nt,nt,nt
COc1cc(C)c(NC(=O)COc2cccc3c2OC(C)(C)C3)cc1OC,62,nt,-4,nt,nt,nt,10,41
CCOC(=O)C1=C[C@@H](C(C)(C)C)N(S(=O)(=O)c2ccc([N+](=O)[O-])cc2)[C@H]1c1ccccc1,70*,-9,nt,1,nt,nt,45,32
COCCN1Cc2cccc(C(=O)Nc3ccc(C)cc3)c2C1=O,-12,-6,0,-1,i,i,nt,nt
O=[N+]([O-])c1cccc(OC[C@@H](O)CN2CCC(C(O)(c3ccccc3)c3ccccc3)CC2)c1,nt,nt,nt,-19,nt,nt,nt,nt
